Common to all, as to assay type: functional, cell-based
Experiment [1] concerns A549. Briefly: Cytotoxicity against human A549 cells after 48 hrs by MTT assay. The following applies: A549, 48 h. The procedure, abridged:
(§1)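 Cells seeded in 96-well plates 12 h before dosing, then continuously exposed to a range of compound concentrations for 48 h. MTT added for a further 4 h, then 20% SDS added and left 12 h at room temperature. OD read at 595 nm. IC50 calculated by the Reed and Muench method.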
A general note: Tetrazolium dyes change colour on reduction, which living cells bring about.

Experiment [2] concerns MCF7. Briefly: Cytotoxicity against human MCF7 cells after 48 hrs by MTT assay. The following applies: MCF7, 48 h. In short, it runs like this:
as §1

Experiment [3] deals with SMMC-7721. Briefly: Cytotoxicity against human SMMC7721 cells after 48 hrs by MTT assay. To be noted: SMMC-7721, 48 h. The procedure, abridged:
as §1

Experiment [4] deals with SW480. Nature of the experiment: Cytotoxicity against human SW480 cells after 48 hrs by MTT assay. To be noted: SW480, 48 h. In short, it runs like this: as §1
In experiment [5] the test system is HL-60. Briefly: Cytotoxicity against human HL60 cells after 48 hrs by MTT assay. To be noted: HL-60, 48 h. In short, it runs like this: as §1

Usually IC50 stands for the midpoint of a concentration-inhibition curve. Read a high IC50 as weaker potency in that assay.

In the case of `C/C=C(\C)C(=O)O[C@@H]1C/C(C)=C/CC[C@@]2(C)O[C@@H]2[C@@H](OC(=O)C(C)C(C)OC(C)=O)[C@H]1C(C)C` (stereo not given in full) [TRIJUGIN I], the 50% inhibitory concentration (IC50) in experiment [1] is above 40 µM; in experiment [2], above 40 µM; in experiment [3] it was 34 µM; in experiment [4], 24.9 µM; in experiment [5], 17.1 µM.

Take `C[C@@H]1CC[C@]2(C(=O)O)CC[C@]3(C)C(=CC[C@@H]4[C@@]5(C)C(CO)=CC(C)(C)[C@@H]5CC[C@]43C)[C@@H]2[C@]1(C)O` [HYPTASIENIC ACID]: the IC50 in experiment [1] is 24.7 µM; in experiment [2] it was above 40 µM; in experiment [3] it was 21 µM; in experiment [4] it was 10.9 µM; in experiment [5] it was 15.5 µM.

Values taken from ChEMBL document CHEMBL1165996, “Terpenoids from Salvia trijuga” (J Nat Prod, 2010).
